Experimental data taken from ChEMBL document CHEMBL1127840, “Conformational analysis of 5-lipoxygenase inhibitors: role of the substituents in chiral recognition and on the active conformations of the (methoxyalkyl)thiazole and methoxytetrahydropyran series” (J Med Chem, 1994).
Blank lines part the entries; values can stand above or below the molecule they belong to.

Key:
[1] = target: T1, Polyunsaturated fatty acid 5-lipoxygenase (Homo sapiens, UniProt P09917); assay: Inhibition of 5-lipoxygenase from human whole blood; format: tissue-based
T1 sequence (P09917 whole entry): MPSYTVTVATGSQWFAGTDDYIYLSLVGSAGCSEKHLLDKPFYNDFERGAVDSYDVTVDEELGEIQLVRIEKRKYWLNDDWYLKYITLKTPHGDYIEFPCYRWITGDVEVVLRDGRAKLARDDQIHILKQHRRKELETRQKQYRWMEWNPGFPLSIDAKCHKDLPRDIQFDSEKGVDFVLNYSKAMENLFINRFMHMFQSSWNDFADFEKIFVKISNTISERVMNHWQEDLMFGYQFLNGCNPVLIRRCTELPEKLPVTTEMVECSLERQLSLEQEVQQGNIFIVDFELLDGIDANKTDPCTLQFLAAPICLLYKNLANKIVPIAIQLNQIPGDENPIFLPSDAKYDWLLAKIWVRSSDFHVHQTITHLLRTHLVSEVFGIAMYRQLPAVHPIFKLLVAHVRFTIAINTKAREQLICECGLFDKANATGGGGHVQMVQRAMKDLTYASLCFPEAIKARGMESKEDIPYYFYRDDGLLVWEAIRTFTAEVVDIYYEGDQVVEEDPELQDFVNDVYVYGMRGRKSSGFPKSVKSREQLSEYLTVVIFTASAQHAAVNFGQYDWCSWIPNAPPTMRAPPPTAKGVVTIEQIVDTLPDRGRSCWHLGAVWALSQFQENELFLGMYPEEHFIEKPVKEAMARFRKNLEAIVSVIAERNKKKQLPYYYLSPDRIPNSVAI
Outline: (§1)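 Eicosanoid generation measured to assess 5-LO inhibition. IC50 from iterative four-parameter curve fit. Data reported as mean ± SE with the number of determinations; where only two runs were made, both values are given.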

[2] = target: T1, Polyunsaturated fatty acid 5-lipoxygenase; assay: Inhibitory concentration against 5-lipoxygenase from human whole blood; format: tissue-based; outline: as §1
[3] = target: T2, Polyunsaturated fatty acid 5-lipoxygenase (Mus musculus, UniProt P48999); assay: Inhibition of 5-lipoxygenase from mouse macrophage
T2 sequence (P48999 whole entry): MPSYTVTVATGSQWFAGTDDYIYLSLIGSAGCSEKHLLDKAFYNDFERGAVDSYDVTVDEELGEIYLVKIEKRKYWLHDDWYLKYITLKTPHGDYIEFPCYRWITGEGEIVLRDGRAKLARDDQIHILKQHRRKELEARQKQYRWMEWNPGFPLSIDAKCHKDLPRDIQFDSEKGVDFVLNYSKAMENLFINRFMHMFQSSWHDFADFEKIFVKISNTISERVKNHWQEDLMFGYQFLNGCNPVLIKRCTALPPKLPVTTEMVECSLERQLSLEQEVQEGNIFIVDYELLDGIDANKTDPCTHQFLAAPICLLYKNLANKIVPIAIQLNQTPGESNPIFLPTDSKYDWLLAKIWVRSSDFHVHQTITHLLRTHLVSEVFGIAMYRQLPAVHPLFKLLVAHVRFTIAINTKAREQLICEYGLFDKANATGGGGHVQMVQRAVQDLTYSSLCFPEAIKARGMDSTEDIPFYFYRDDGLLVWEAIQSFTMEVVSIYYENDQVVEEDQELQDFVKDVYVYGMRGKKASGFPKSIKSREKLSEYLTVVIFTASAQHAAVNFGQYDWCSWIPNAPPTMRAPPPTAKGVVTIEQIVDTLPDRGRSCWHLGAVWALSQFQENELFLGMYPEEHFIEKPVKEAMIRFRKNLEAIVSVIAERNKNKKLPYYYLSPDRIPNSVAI
Outline: (§2)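 Plasma-free cultures of murine peritoneal macrophages. Inhibition of LTC4 synthesis (5-LO product) measured, with PGE2 also monitored. IC50 from iterative four-parameter curve fit. Data reported as mean ± SE with the number of determinations; where only two runs were made, both values are given.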

[4] = target: T2, Polyunsaturated fatty acid 5-lipoxygenase; assay: Inhibitory concentration against 5-lipoxygenase from mouse macrophage; outline: as §2

IC50 [1]: 27 nM
SMILES: COC1(c2cc(F)cc(OCc3ccc4c(ccc(=O)n4C)c3)c2)CCOCC1 [ZD-2138]

IC50 [2]: 520 nM
IC50 [3]: 48 nM
SMILES: CC[C@@](COC)(OC)c1cc(F)cc(OCc2ccc3c(ccc(=O)n3C)c2)c1

IC50 [4]: 1250 nM
SMILES: COC1(c2nccs2)CCc2ccc(OCc3ccc4ccccc4c3)cc21 (single isomer, unassigned; (-))

IC50 [3]: 45 nM
SMILES: CC[C@](COC)(OC)c1cc(F)cc(OCc2ccc3c(ccc(=O)n3C)c2)c1
